# Laboratory results as given in ChEMBL document CHEMBL4393694, “A multifunctional therapeutic approach: Synthesis, biological evaluation, crystal structure and molecular docking of diversified 1H-pyrazolo[3,4-b]pyridine derivatives against Alzheimer's disease” (Eur J Med Chem, 2019).
# The source made the active and inactive calls. No cut-off for these calls is given here.
# What was measured:
# [1] = biological target: T1, Amyloid-beta precursor protein (Homo sapiens, UniProt P05067); test: Inhibition of self-mediated amyloid beta (1 to 42) (unknown origin) aggregation incubated for 48 hrs by thioflavin-T fluorescence assay
# Procedure, shortened: (§1)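 HFIP-pretreated Aβ1-42 from a DMSO stock was diluted in phosphate buffer (50 mM, pH 7.4). Peptide was incubated with or without inhibitor at 10, 15, 20 or 25 μM for 48 h at 37 °C. Samples were diluted to 200 μL with glycine–NaOH (50 mM, pH 8.0) and fibrils read by ThT fluorescence. Blanks lacking Aβ were run. IC50 was derived from the four concentrations.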
# [2] = Antioxidant activity assessed as AAPH-induced radical scavenging activity by measuring trolox equivalents for oxygen radical absorbance capacity measured up to 80 mins by ORAC-FL assay; format: functional
# Procedure, shortened: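 Fluorescein (70 nM final) with test compound at eight concentrations (1–8 μM) in 75 mM phosphate buffer pH 7.4, preincubated 15 min at 37 °C. AAPH (12 mM final) then added and fluorescence read (ex 485/em 520 nm) for 80 min. Net AUC over blank regressed against concentration and converted to Trolox equivalents by standard curve (Trolox = 1). At least three runs.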
# Cholinesterase = Cholinesterase (Equus caballus, UniProt P81908); test: Inhibition of equine serum BuChE using butyrylthiocholine iodide as substrate pretreated for 5 mins followed by substrate addition measured after 5 mins by Ellman's method
# Procedure, shortened: (§2)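 Ellman assay in phosphate buffer pH 8.0. AChE (0.22 U/mL) or BuChE (0.06 U/mL) preincubated 5 min with inhibitor (0.01–100 μM final). DTNB then added, and the reaction started with ATC or BTC (0.075 M solution). IC50 reported as mean ± SD. Selectivity is IC50(BuChE)/IC50(AChE).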
# [3] = biological target: T1, Amyloid-beta precursor protein; test: Inhibition of self-mediated amyloid beta (1 to 42) (unknown origin) aggregation at 20 uM incubated for 48 hrs by thioflavin-T fluorescence assay relative to control; procedure, shortened: as §1
# [4] = biological target: T1, Amyloid-beta precursor protein; test: Inhibition of self-mediated amyloid beta (1 to 42) (unknown origin) aggregation at 15 uM incubated for 48 hrs by thioflavin-T fluorescence assay relative to control; procedure, shortened: as §1
# [5] = biological target: T1, Amyloid-beta precursor protein; test: Disaggregation of self-induced amyloid beta (1 to 42) (unknown origin) preformed fibrils measured after 24 hrs by ThT fluorescence assay relative to control
# Procedure, shortened: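 HFIP-pretreated Aβ1-42 taken up in DMSO (5 mM stock), diluted in 50 mM phosphate pH 7.4 (100 μM final). Peptide incubated 48 h at 37 °C, then compound or buffer added and incubated a further 24 h at 37 °C. Samples diluted to 200 μl with 50 mM glycine-NaOH pH 8.0 and read by ThT fluorescence. Peptide-free blanks run in parallel.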
# [6] = biological target: T1, Amyloid-beta precursor protein; test: Inhibition of self-mediated amyloid beta (1 to 42) (unknown origin) aggregation at 25 uM incubated for 48 hrs by thioflavin-T fluorescence assay relative to control
# Procedure, shortened: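 HFIP-pretreated Aβ1-42 taken up in DMSO (5 mM stock), diluted in 50 mM phosphate pH 7.4 (100 μM final). Incubated 48 h at 37 °C with or without compound at 25 μM. Samples diluted to 200 μl with 50 mM glycine-NaOH pH 8.0 and read by ThT fluorescence. Percent inhibition reported as mean ± SD.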
# [7] = Metal chelating activity assessed as compound-Cu2+ complex formation at 30 uM after 30 mins by UV-visible spectrophotometric analysis
# Procedure, shortened: (§3)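 UV absorption spectra (200–500 nm) were recorded over 30 min for compound (30 μM final) alone or with CuSO4 or FeSO4 (30 μM final). The medium was 20% (v/v) ethanol/buffer: 150 mM NaCl, 20 mM HEPES, pH 7.4.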
# [8] = biological target: T1, Amyloid-beta precursor protein; test: Inhibition of self-mediated amyloid beta (1 to 42) (unknown origin) fibril formation assessed as appearance of sparse fibrils at 25 uM after 48 hrs by transmission electron microscopic analysis
# Acetylcholinesterase = Acetylcholinesterase (Electrophorus electricus, UniProt O42275); test: Inhibition of electric eel AChE using acetylthiocholine iodide as substrate preincubated for 5 mins followed by substrate addition measured after 5 mins by Ellman's method
# [9] = Inhibition of Cu2+ induced amyloid beta (1 to 42) aggregation at 25 uM incubated for 24 hrs by Thioflavin T based fluorometric assay relative to control
# Procedure, shortened: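 Aβ1-42 was pretreated with HFIP, dried to a film, and held as a 5 mM DMSO stock. It was diluted in HEPES pH 6.6 with 150 μM NaCl, then incubated at 100 μM final with or without Cu2+ (100 μM final) for 48 h at 37 °C. Compounds were added at 25 μM final for 24 h at 37 °C. Samples (20 μL) were diluted to 200 μL glycine–NaOH (50 mM, pH 8.0) containing 5 μM ThT before reading fluorescence.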
# [10] = Inhibition of Cu2+ induced amyloid beta (1 to 42) aggregation assessed as fluorescence intensity at 25 uM incubated for 24 hrs by Thioflavin T based fluorometric assay (reference value: 606.64 +/- 36.11 a.u.)
# [11] = Metal chelating activity assessed as compound-Fe2+ complex formation at 30 uM after 30 mins by UV-visible spectrophotometric analysis; procedure, shortened: as §3
# [12] = biological target: T1, Amyloid-beta precursor protein; test: Inhibition of self-mediated amyloid beta (1 to 42) (unknown origin) aggregation at 10 uM incubated for 48 hrs by thioflavin-T fluorescence assay relative to control; procedure, shortened: as §1
# [13] = Selectivity index, ratio of IC50 for equine serum BChE to IC50 for electric eel AChE
# Procedure, shortened: as §2, with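 “solution). Absorbance read at 412 nm, 25 °C, 5 min after substrate.” for “solution).”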
# [14] = biological target: Acetylcholinesterase (Electrophorus electricus) (UniProt O42275); test: Mixed-type inhibition of electric eel AChE assessed as decreased Vmax with higher Km using varying levels of acetylthiocholine iodide as substrate pretreated for 5 mins followed by substrate addition by Lineweaver-Burk plot analysis
# Procedure, shortened: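 AChE kinetics by Ellman's method, with substrate varied at comparatively low concentrations. Inhibitor tested at 10, 20 and 40 nM. Inhibition type assigned from Lineweaver–Burk plots of 1/velocity versus 1/substrate.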
# Chain of Acetylcholinesterase (O42275 whole entry): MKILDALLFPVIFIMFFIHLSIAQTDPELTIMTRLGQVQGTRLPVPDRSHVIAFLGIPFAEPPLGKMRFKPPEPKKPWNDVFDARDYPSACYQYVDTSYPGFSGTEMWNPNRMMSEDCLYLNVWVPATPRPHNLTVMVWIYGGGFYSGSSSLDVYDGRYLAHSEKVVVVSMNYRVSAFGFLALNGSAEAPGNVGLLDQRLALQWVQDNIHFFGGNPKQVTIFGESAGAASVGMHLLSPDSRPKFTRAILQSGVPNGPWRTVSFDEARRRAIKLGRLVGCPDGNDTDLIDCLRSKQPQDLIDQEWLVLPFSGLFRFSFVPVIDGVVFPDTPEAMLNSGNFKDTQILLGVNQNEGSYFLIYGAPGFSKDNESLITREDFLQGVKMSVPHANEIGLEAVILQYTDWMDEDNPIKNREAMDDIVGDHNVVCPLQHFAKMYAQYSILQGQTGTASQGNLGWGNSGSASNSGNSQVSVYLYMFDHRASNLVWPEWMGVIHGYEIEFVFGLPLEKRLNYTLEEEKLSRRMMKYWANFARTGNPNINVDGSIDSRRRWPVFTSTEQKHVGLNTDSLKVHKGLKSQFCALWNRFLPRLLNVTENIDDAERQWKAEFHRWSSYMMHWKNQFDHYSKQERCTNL
# Chain of Cholinesterase (P81908 whole entry): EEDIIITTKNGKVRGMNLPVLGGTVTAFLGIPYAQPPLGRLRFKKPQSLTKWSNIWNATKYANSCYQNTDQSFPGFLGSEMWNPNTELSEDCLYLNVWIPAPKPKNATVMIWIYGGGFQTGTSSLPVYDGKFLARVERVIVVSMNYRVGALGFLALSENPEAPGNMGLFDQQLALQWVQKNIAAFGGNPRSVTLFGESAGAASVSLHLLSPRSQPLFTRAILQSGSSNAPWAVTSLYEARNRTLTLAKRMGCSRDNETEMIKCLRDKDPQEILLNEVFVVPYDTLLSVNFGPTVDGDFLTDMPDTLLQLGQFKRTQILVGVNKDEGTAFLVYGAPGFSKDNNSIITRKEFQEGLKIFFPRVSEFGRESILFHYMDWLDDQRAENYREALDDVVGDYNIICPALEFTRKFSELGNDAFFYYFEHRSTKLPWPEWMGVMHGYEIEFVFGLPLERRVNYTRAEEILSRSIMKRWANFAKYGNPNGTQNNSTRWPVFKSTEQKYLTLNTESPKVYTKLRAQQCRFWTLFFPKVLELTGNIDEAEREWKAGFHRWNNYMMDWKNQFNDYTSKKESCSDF
# T1 sequence (P05067 whole entry): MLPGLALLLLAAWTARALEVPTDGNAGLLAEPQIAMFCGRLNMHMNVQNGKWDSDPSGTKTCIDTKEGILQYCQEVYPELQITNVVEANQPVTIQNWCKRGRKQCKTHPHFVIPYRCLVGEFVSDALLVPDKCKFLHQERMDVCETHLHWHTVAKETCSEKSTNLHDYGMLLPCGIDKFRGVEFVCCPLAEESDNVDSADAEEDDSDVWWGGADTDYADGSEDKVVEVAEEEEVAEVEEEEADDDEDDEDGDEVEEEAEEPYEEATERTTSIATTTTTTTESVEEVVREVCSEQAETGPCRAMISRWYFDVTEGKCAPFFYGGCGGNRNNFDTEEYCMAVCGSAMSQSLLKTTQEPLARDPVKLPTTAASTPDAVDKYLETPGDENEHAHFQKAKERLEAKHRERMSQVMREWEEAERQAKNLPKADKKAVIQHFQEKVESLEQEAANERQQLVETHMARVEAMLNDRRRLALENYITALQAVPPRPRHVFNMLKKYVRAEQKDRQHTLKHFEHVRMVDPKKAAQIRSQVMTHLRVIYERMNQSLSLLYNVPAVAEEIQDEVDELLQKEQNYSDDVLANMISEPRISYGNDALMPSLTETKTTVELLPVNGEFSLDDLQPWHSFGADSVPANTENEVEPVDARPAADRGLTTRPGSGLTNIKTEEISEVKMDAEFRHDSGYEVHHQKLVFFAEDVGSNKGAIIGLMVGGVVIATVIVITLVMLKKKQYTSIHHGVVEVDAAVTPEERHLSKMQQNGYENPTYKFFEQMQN
# Chain of Acetylcholinesterase (Electrophorus electricus) (O42275 24-633 limits assumed): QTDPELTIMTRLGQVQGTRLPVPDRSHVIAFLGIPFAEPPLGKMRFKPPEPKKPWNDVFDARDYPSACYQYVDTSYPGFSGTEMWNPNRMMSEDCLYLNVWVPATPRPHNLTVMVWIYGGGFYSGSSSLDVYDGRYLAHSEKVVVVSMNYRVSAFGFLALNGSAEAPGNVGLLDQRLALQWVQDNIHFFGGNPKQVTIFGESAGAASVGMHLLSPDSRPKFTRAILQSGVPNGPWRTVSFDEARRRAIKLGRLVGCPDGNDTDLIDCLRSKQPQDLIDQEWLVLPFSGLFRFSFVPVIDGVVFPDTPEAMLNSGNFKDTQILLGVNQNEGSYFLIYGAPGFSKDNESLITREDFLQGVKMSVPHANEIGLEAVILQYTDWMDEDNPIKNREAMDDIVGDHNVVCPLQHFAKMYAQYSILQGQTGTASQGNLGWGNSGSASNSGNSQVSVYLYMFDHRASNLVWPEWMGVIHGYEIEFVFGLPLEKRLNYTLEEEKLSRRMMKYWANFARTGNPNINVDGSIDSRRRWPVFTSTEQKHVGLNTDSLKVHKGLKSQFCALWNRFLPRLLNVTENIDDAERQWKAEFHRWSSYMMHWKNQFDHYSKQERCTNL
smiles,measurement,setting,value
CCOC(=O)c1cnc2ccccc2c1N1CCN(CC(=O)Nc2n[nH]c3ncccc23)CC1,IC50,[1],15.7 µM
same,Activity,[2],0.274 µMequiv/µM
same,IC50,Cholinesterase,> 100 µM
same,inhibition,[3],84.1%
same,inhibition,[4],43.8%
same,Activity,[5],61.6%
same,inhibition,[6],81.7%
same,Activity,[7],Active
same,inhibition,[8],Active
same,IC50,Acetylcholinesterase,> 100 µM
same,inhibition,[9],57%
same,Flu intensity,[10],261 a.u.
same,Activity,[11],Active
same,inhibition,[12],28.6%
O=C(CN1CCOCC1)Nc1n[nH]c2ncccc12,Ratio IC50,[13],> 885
same,Activity,[2],0.192 µMequiv/µM
same,IC50,Cholinesterase,> 100 µM
same,Activity,[5],47.4%
same,inhibition,[6],74.6%
same,IC50,Acetylcholinesterase,0.113 µM
CN1CCN(CC(=O)Nc2n[nH]c3ncccc23)CC1,Ratio IC50,[13],> 20400
same,Activity,[2],0.362 µMequiv/µM
same,IC50,Cholinesterase,> 100 µM
same,inhibition,[6],50.9%
same,IC50,Acetylcholinesterase,0.0049 µM
O=C(CN1CCN(c2ccnc3cc(Cl)ccc23)CC1)Nc1n[nH]c2ncccc12,Ratio IC50,[13],> 8330
same,Activity,[2],0.286 µMequiv/µM
same,IC50,Cholinesterase,> 100 µM
same,inhibition,[6],23.6%
same,IC50,Acetylcholinesterase,0.012 µM
Cc1cc(N2CCN(CC(=O)Nc3n[nH]c4ncccc34)CC2)n2ncnc2n1,Ratio IC50,[13],> 4550
same,Activity,[2],0.216 µMequiv/µM
same,IC50,Cholinesterase,> 100 µM
same,inhibition,[6],43.4%
same,IC50,Acetylcholinesterase,0.022 µM
CCOC(=O)c1cnc2ccc(C)cc2c1N1CCN(CC(=O)Nc2n[nH]c3ncccc23)CC1,Activity,[2],0.271 µMequiv/µM
same,IC50,Cholinesterase,> 100 µM
same,Activity,[5],52.1%
same,inhibition,[6],69.3%
same,IC50,Acetylcholinesterase,> 100 µM
N#Cc1cccnc1N1CCN(CC(=O)Nc2n[nH]c3ncccc23)CC1,Activity,[2],0.163 µMequiv/µM
same,IC50,Cholinesterase,> 100 µM
same,inhibition,[6],40%
same,IC50,Acetylcholinesterase,> 100 µM
O=C(CN1CCCCC1)Nc1n[nH]c2ncccc12,Ratio IC50,[13],> 20800
same,Activity,[2],0.65 µMequiv/µM
same,IC50,Cholinesterase,> 100 µM
same,inhibition,[6],50.6%
same,IC50,Acetylcholinesterase,0.0048 µM
O=C(CN1CCN(CC(=O)Nc2n[nH]c3ncccc23)CC1)Nc1n[nH]c2ncccc12,Ratio IC50,[13],> 2220
same,IC50,[1],17.9 µM
same,Activity,[2],0.283 µMequiv/µM
same,IC50,Cholinesterase,> 100 µM
same,inhibition,[14],Active
same,inhibition,[3],58%
same,inhibition,[4],39.9%
same,Activity,[5],53.8%
same,inhibition,[6],79.5%
same,Activity,[7],Active
same,inhibition,[8],Active
same,IC50,Acetylcholinesterase,0.045 µM
same,inhibition,[9],58.8%
same,Flu intensity,[10],250 a.u.
same,Activity,[11],Active
same,inhibition,[12],3.9%
COc1cc(/C=C/C(=O)CC(=O)/C=C/c2ccc(O)c(OC)c2)ccc1O,inhibition,[8],Active
same,inhibition,[9],45.2%
same,Flu intensity,[10],333 a.u.
